zfTRPN1 agonist = activates the zebrafish TRPN1 channel | HEK293 zebrafish TRPN1-YFP, Fluo-8 calcium fluorescence; 100% = response to 87 µM carbachol | activation, % at 3 µM | 0.18% of 220,000 active | AID 1424;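 active means activation above its plate's cutoff, the mean activation of test wells on that plate plus 3 SD, cut at about 19% in these data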;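 further: 0% = DMSO alone and 100% = 87 µM carbachol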
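Material: zebrafish TRPN1-YFP in HEK293 cells. Doses: one dose of 3 µM, 0.3% DMSO. Incubation: dye 1 h 37 °C plus 30 min RT. Measured by: intracellular calcium fluorescence with Fluo-8.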
TRPML3 ag = human mucolipin-3 channel agonism. Q8TDD5. HEK293 TRPML3-YFP, Fluo-8 calcium fluorescence; 100% = the carbachol control signal. activation, % at 3 µM. 0.29% of 220,000 active. AID 1448;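 active means activation above its plate's cutoff, the mean activation of the plate's test wells plus 3 SD, cut at about 12% in these data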;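 further: 0% = DMSO only wells and 100% = carbachol wells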
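Material: TRPML3-YFP stable HEK293 cells | Dosing: One concentration, 3 µM nominal, 0.3% DMSO | Timing: 125 s total fluorescence read per well | Technique: Fluo-8 calcium dye fluorescence, ex 470-495, em 515-575 nm | Measure: Percent activation from peak-to-basal fluorescence ratio, scaled between DMSO and carbachol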
V1R ag counter = V1a receptor agonism, counter-screen for OXTR agonists | activation, % at 3 µM | AID 2797 | CHO-V1R cells, Fluo-8 calcium fluorescence, agonist mode; 0% DMSO, 100% 3 nM vasopressin | P37288 | 0.25% of 320,000 active;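 active means activation above the mean activation of all tested compounds plus 3 SD, per screening run, cut at about 20% in these data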;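 further: signal is peak over basal fluorescence ratio across a 100 second FLIPR read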
Target sequence (P37288 whole entry, looked up): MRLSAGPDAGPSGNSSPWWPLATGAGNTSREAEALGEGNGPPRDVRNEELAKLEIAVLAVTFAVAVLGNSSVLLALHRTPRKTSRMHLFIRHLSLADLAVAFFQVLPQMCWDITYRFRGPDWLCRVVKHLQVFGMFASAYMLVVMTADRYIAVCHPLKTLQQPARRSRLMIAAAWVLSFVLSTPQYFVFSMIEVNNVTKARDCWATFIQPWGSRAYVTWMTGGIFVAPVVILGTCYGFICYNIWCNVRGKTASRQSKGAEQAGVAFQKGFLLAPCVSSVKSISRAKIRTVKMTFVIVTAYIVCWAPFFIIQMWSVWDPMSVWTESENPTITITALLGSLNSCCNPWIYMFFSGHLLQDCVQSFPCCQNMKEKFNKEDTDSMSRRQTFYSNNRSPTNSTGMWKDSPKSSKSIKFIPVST
OXTR potentiate = potentiators of human oxytocin receptor; activation, % at 3 µM; 0.061% of 320,000 active; CHO-OTR cells, Fluo-8 calcium fluorescence, potentiator mode; 0% = oxytocin EC15, 100% = EC100; P30559; AID 2445;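 active means activation above that plate's cutoff, the mean activation of tested compounds plus 3 SD, cut at about 6.6% in these data, passing the limit was not always enough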;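 further: 100% uses oxytocin at 75 nM as the full agonist control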
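assay system = CHO-OTR cells, human receptor | schedule = compound 6 min at room temperature before oxytocin, 100 s read | detection = Fluo-8 intracellular calcium fluorescence, ex 470-495, em 515-575 nm | evaluation = normalized max/min fluorescence ratio, % activation | control set = EC15 oxytocin alone as 0%, 75 nM oxytocin (EC100) as 100%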
OXTR agonist = activates the human oxytocin receptor | CHO-OTR cells, Fluo-8 calcium fluorescence; normalized: DMSO 0%, oxytocin 100% | AID 2435 | P30559 | 0.32% of 320,000 active | activation, % at 3 µM;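 active means activation above the mean of all tested compounds plus 3 SD, cutoff set per screening run, cut at about 20% in these data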;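 further: peak over basal fluorescence ratio from a 100 s FLIPR kinetic read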
TRPN1 counter = activates zebrafish TRPN1, counter-screen for TRPML3 agonists; shares compounds with TRPML3 ag; HEK293 zebrafish TRPN1-YFP, Fluo-8 calcium fluorescence; scaled: carbachol wells 100%, DMSO wells 0%; activation, % at 3 µM; 10% of 310 active; AID 1525;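 active means mean activation over replicates above a set limit taken from the earlier TRPN1 channel primary screen, cut at about 19% in these data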;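 further: 100% = carbachol and 0% = 0.3% DMSO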
TRPML3 confirm = confirmation of human TRPML3 channel agonists; HEK293 TRPML3-YFP, Fluo-8 calcium fluorescence; 100% set by carbachol, 0% by DMSO; 80% of 310 active; activation, % at 3 µM; AID 1526; shares compounds with TRPML3 ag;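 active means activation above a set limit derived from the earlier primary screen, cut at about 12% in these data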
Active calls of the source: *; · = no result given. An excerpt weighted towards active compounds, which were near 0.58% of everything screened.

SMILES	zfTRPN1 agonist	TRPML3 ag	V1R ag counter	OXTR potentiate	OXTR agonist	TRPN1 counter	TRPML3 confirm
O=C(OCCCc1cc2ccccc2c(=O)o1)c1ccc2c(c1)OCO2	·	·	1.4	1.3	4.8	·	·
O=C(c1ccccc1F)N(NC(=O)C(O)(c1ccccc1)c1ccccc1)c1ccccc1	-2.6	18.2*	-0.9	-8.0	-1.8	-1.6	30.4*
O=C(NNC(=O)C1CC(c2cccs2)=NO1)Nc1ccccc1 (configuration not stated)	·	·	1.3	-1.1	0.1	·	·
CN(CC(=O)Nc1ccc(F)cc1)C(=O)CSc1ccc2c(c1)OCCO2	·	·	0.0	-3.6	0.1	·	·
S=C(NC1CCCCC1)N1CCOCCOCCN(C(=S)NC2CCCCC2)CCOCC1	0.8	18.1*	0.0	-11.2	-3.9	-0.8	33.0*
O=C(C1Cc2ccccc2CN1S(=O)(=O)c1ccc(F)cc1)N1CCCCCC1 (configuration not stated)	0.4	39.9*	-1.5	1.2	-1.2	-0.4	40.6*
O=S(=O)(c1ccc2ccccc2c1)N1CCCCC1	0.5	15.9*	-0.9	-0.5	-2.0	0.4	12.3*
Cc1ccc(S(=O)(=O)n2nccc2-c2c(-c3ccccc3)noc2C)cc1	1.2	119.6*	2.1	-12.9	-2.3	-1.1	94.3*
COc1ccc(OC)c(NC(=O)Cn2c(=O)n(CC3CCCO3)c(=O)c3cc(OC)c(OC)cc32)c1 (configuration not stated)	·	·	0.6	-4.1	-0.8	·	·
COc1cc(S(=O)(=O)N2CCCCCC2)ccc1Cl	-1.6	44.0*	5.4	-9.6	-2.3	-1.0	61.5*
COc1ccccc1C(=O)NCCC(=O)NNC(=O)Cn1ccc(C(F)(F)F)n1	·	·	0.0	-16.2	0.6	·	·
COc1ccc(C(C)(C)C)cc1NC(=O)c1cc(S(=O)(=O)N(C)C)ccc1N1CCCC1	-1.6	33.6*	-1.8	-8.9	-2.8	0.1	33.2*
Cn1nc(OCC(=O)O)cc1C(F)(F)F	0.0	0.0	0.5	-1.8	1.0	·	·
Cc1sc(NC(=O)CSc2nnc(COc3ccccc3)n2C)c(C#N)c1C	-1.3	0.4	3.5	-13.6	-0.2	·	·
O=C1NCC(c2ccccc2)C1C(=O)N/N=C/c1ccc(Cl)s1 (configuration not stated)	2.5	15.2*	1.5	-3.2	-0.2	20.4*	20.2*
COc1ccccc1C1NC(=O)NC(C)=C1C(=O)OC1CCC(C)CC1 (configuration not stated)	·	·	-0.2	-19.6	-2.5	·	·
N#C/C(=C\c1cn(CCOc2ccccc2)c2ccccc12)C(=O)NCC1CCCO1 (configuration not stated)	-0.1	25.1*	3.5	-7.6	2.0	0.5	10.8
Cc1ccc(C2(C)NC(=O)N(CC(=O)Nc3cccnc3Cl)C2=O)cc1 (configuration not stated)	4.3	1.4	7.6	-11.5	6.7	·	·
CC(=O)Nc1cccc(OC(=O)c2ccoc2C)c1	0.1	13.2*	0.1	-13.4	-0.6	1.5	4.3
COc1cc(/C=C2\SC(=S)N(Nc3ncc(C(F)(F)F)cc3Cl)C2=O)ccc1O	15.4	12.8*	39.5*	-15.2	23.9*	28.8*	14.9*
CC(C)[C@H](NS(=O)(=O)c1ccccc1)C(=O)OCC(=O)Nc1ccccc1Sc1ccccc1	-3.0	41.6*	0.3	-11.3	-0.3	0.5	65.9*
O=C(NCc1cccc(C(F)(F)F)c1)c1ccc2c(c1)OCCO2	·	·	-1.3	-5.3	-0.1	·	·
CC(C)c1ccc(S(=O)(=O)N2CCCCC2)cc1	-0.1	14.6*	-1.1	-2.2	-0.7	-0.7	14.6*
Cc1cc(C)c(N2CCN(S(=O)(=O)N3CCCCCC3)CC2)c(C)c1	1.7	66.8*	0.8	-19.1	0.6	44.6*	165.2*
CN(c1ccccc1)S(=O)(=O)c1cccc(Cl)c1Cl	-1.7	52.6*	-1.4	-3.2	-0.5	-3.6	40.5*
SMILES	zfTRPN1 agonist	TRPML3 ag	V1R ag counter	OXTR potentiate	OXTR agonist	TRPN1 counter	TRPML3 confirm
CCC(C(=O)Nc1cc(C)nn1-c1nc(C)cc(C)n1)c1ccccc1 (configuration not stated)	2.2	23.3*	0.6	-10.6	-1.1	1.9	22.6*
Cc1onc(-c2ccc(Cl)cc2)c1-c1ccnn1S(=O)(=O)c1cccc(C(F)(F)F)c1	1.5	33.0*	1.4	-12.1	1.1	-0.3	51.0*
O=C1c2ccccc2C(=O)N1c1ccc(Cl)cc1	-1.8	0.2	-0.3	-8.9	-2.4	·	·
O=C(c1ccc([N+](=O)[O-])cc1)N(Cc1ccc(Cl)cc1Cl)N1C(=O)CCCC1=O	2.0	15.5*	-0.9	-6.0	-0.8	1.9	24.6*
CN(c1ccccc1)S(=O)(=O)c1cc(Cl)ccc1Cl	-2.0	48.8*	-1.6	0.4	-0.9	-3.2	66.6*
NC(=O)Cc1ccc(C(=O)CSc2nnc(-c3ccncc3)n2C2CC2)s1	·	·	2.2	-2.1	0.6	·	·
O=C(Cn1cc([N+](=O)[O-])ccc1=O)NCc1ccc(Cl)cc1Cl	·	·	4.2	-4.2	0.0	·	·
Cc1nnc2c3ccccc3c(-c3ccc(O)cc3)nn12	0.0	0.4	2.7	-6.3	1.4	·	·
O=C(CCN=C1NS(=O)(=O)c2ccccc21)OCC(=O)c1ccc(F)cc1	·	·	4.1	-4.8	1.8	·	·
CC(=O)c1ccc(N(C(=O)CNC(=O)c2ccco2)C(C(=O)NC2CCCC2)c2ccncc2)cc1 (configuration not stated)	·	·	0.4	-2.2	0.2	·	·
CSc1nsc(SC)c1C(=O)N1CCN(S(=O)(=O)c2ccc(C)cc2)C1C(C)C (configuration not stated)	-0.8	45.5*	0.0	-13.2	-2.5	-1.7	25.9*
Cc1cc2c(cc1S(=O)(=O)Nc1cccc(F)c1)n(C)c(=O)c(=O)n2C	·	·	0.7	-6.0	0.7	·	·
O=C(c1ccccc1)c1ccc(C(=O)N2CCCC(C(F)(F)F)C2)cc1 (configuration not stated)	·	·	0.5	-14.8	-1.6	·	·
O=S(=O)(c1ccc2ccccc2c1)N1CCCCCC1	-1.7	80.5*	-1.3	-10.2	-1.6	0.1	62.4*
CCOC(=O)/C(C#N)=C/Nc1ccccc1NS(=O)(=O)c1ccc(C)c(C)c1	-1.6	0.5	0.1	-3.8	0.9	·	·

Screening data (PubChem BioAssay)
